Results as given in paper PMC6039301 (Journal of medicinal chemistry, 2017).
Entries after “also recorded” stand apart in the source; their conditions may differ. Each block holds one compound with its values, some of them ahead of it.

How the values were obtained:
[1] = tested on: ER-positive MCF-7 breast cancer cells; experiment: Cell proliferation assay; assay type: cell-based; conditions: for Cell proliferation (CP), percent of vehicle control (antiproliferative efficacy): MCF-7, 3 μM, 6 days, maximum suppression ca. 20%; for IC50: Homo sapiens, MCF7, read-out: IC50 antiproliferative activity
[2] = tested on: ERα levels in MCF-7 breast cancer cells; experiment: In-cell western assay for ERα level; assay type: cell-based; conditions: MCF-7, 3 μM, 24 h
In short: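 MCF-7 cells seeded at 3000 cells/well, exposed to test compound at a single 3 μM concentration for 24 h. Cells fixed in 4% formaldehyde, permeabilized with 0.1% Triton X-100, blocked, then probed overnight at 4 °C with rabbit anti-ERα (HC-20). IRDye 800 secondary and Cell Tag 700 were used, with ERα signal normalized to Cell Tag. Reported as percent of vehicle; mean of ≥3 independent experiments.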

ERα levels = experiment: Western blot analysis of ERα; assay type: cell-based; conditions: 3×10^−6 M, 24 h (Figure 6B)
In short: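 Cells treated 24 h with test compound at 3×10−10, 3×10−8 or 3×10−6 M; E2 (1×10−8 M) and tamoxifen (3×10−6 M) were reference treatments. Whole-cell extracts made with protease and phosphatase inhibitors, separated on 10% SDS-PAGE and transferred to nitrocellulose. Probed for ERα (F10 antibody) and β-actin. Band levels expressed as percent of vehicle.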

[3] = target: T1, full-length human estrogen receptor alpha (ERα) (Homo sapiens, UniProt P03372); conditions: cited from earlier work
T1 sequence (P03372 1-595): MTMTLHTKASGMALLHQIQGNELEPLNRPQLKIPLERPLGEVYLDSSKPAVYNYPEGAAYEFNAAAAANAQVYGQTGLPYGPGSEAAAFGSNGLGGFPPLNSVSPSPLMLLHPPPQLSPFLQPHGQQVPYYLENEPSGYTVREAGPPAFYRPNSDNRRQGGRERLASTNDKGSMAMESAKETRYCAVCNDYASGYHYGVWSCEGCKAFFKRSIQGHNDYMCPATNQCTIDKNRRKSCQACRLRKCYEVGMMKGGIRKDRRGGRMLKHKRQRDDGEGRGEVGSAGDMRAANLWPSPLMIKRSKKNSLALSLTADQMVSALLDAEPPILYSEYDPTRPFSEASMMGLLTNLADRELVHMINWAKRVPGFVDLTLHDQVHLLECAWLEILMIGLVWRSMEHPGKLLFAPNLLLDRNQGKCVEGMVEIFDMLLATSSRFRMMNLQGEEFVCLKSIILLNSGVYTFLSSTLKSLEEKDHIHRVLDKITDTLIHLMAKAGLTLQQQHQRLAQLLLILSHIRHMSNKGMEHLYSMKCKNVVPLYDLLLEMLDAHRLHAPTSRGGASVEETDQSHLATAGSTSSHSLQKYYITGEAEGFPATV

Structure (SMILES): O=C(/C=C/c1ccc(C(=C2C3CC4CC(C3)CC2C4)c2ccc(O)cc2)cc1)N(CCO)CCO [Compound 31, (E)-3-(4-(((1r,3r,5R,7S)-Adamantan-2-ylidene)(4-hydroxyphenyl)methyl)phenyl)-N,N-bis(2-hydroxyethyl)acrylamide]
Cell proliferation (CP), percent of vehicle control (antiproliferative efficacy) [1]: relatively unimpressive
ERα level, percent of vehicle control (ERα downregulating efficacy) [2]: relatively unimpressive

Structure (SMILES): NCCCCNC(=O)/C=C/c1ccc(C(=C2C3CC4CC(C3)CC2C4)c2ccc(O)cc2)cc1 [Compound 26, (E)-3-(4-(((1r,3r,5R,7S)-Adamantan-2-ylidene)(4-hydroxyphenyl)methyl)phenyl)-N-(4-aminobutyl)acrylamide]
ERα level, percent of vehicle control (ERα downregulating efficacy) [2]: good

Structure (SMILES): CCCCN(C)C(=O)/C=C/c1ccc(C(=C2C3CC4CC(C3)CC2C4)c2ccc(O)cc2)cc1 [Compound 29, (E)-3-(4-(((1r,3r,5R,7S)-Adamantan-2-ylidene)(4-hydroxyphenyl)methyl)phenyl)-N-butyl-N-methylacrylamide]
Cell proliferation (CP), percent of vehicle control (antiproliferative efficacy) [1]: very poor efficacies
ERα level, percent of vehicle control (ERα downregulating efficacy) [2]: very poor efficacies

Structure (SMILES): CC/C(=C(\c1ccc(O)cc1)c1ccc(OCCN(C)C)cc1)c1ccccc1 [hydroxytamoxifen, 4-hydroxytamoxifen]
effect on cellular ERα level (Western blot) (ERα levels): upregulate ERα levels

Structure (SMILES): COC(=O)/C=C/c1ccc(C(=C2C3CC4CC(C3)CC2C4)c2ccc(O)cc2)cc1 [Compound 7, Methyl (E)-3-(4-(((1r,3r,5R,7S)-Adamantan-2-ylidene)(4-hydroxyphenyl)methyl)phenyl) acrylate]
Cell proliferation (CP), percent of vehicle control (antiproliferative efficacy) [1]: no anti-proliferative activity

Structure (SMILES): O=C(/C=C/c1ccc(C(=C2C3CC4CC(C3)CC2C4)c2ccc(O)cc2)cc1)OCCCCO [Compound 13, 4-Hydroxybutyl (E)-3-(4-(((1r,3r,5R,7S)-Adamantan-2-ylidene)(4-hydroxyphenyl)methyl)phenyl)acrylate]
ERα level, percent of vehicle control (ERα downregulating efficacy) [2]: good to very good

IC50 [1]: 2.4 nM
Structure (SMILES): O=C(/C=C/c1ccc(C(=C2C3CC4CC(C3)CC2C4)c2ccc(O)cc2)cc1)NCCO [Compound 20, (E)-3-(4-(((1r,3r,5R,7S)-Adamantan-2-ylidene)(4-hydroxyphenyl)methyl)phenyl)-N-(2-hydroxyethyl)acrylamide]
Cell proliferation (CP), percent of vehicle control (antiproliferative efficacy) [1]: impressive efficacies
ERα level, percent of vehicle control (ERα downregulating efficacy) [2]: impressive efficacies

IC50 [1]: 10 nM
Structure (SMILES): O=C(/C=C/c1ccc(C(=C2C3CC4CC(C3)CC2C4)c2ccc(O)cc2)cc1)NCCCCCO [Compound 23, (E)-3-(4-(((1r,3r,5R,7S)-Adamantan-2-ylidene)(4-hydroxyphenyl)methyl)phenyl)-N-(5-hydroxypentyl)acrylamide]
Cell proliferation (CP), percent of vehicle control (antiproliferative efficacy) [1]: equivalent to that of the parent acid 5
ERα level, percent of vehicle control (ERα downregulating efficacy) [2]: good and similar to that of the parent 5

IC50 [1]: 10 nM
Structure (SMILES): NCCNC(=O)/C=C/c1ccc(C(=C2C3CC4CC(C3)CC2C4)c2ccc(O)cc2)cc1 [Compound 24, (E)-3-(4-(((1r,3r,5R,7S)-Adamantan-2-ylidene)(4-hydroxyphenyl)methyl)phenyl)-N-(2-aminoethyl)acrylamide]

Structure (SMILES): CC(C)CCCCCOC(=O)/C=C/c1ccc(C(=C2C3CC4CC(C3)CC2C4)c2ccc(O)cc2)cc1 [Compound 10, 6-Methylheptyl (E)-3-(4-(((1r,3r,5R,7S)-Adamantan-2-ylidene)(4-hydroxyphenyl)methyl)phenyl)acrylate]
Cell proliferation (CP), percent of vehicle control (antiproliferative efficacy) [1]: no anti-proliferative activity
ERα level, percent of vehicle control (ERα downregulating efficacy) [2]: good to very good

Structure (SMILES): NCCCNC(=O)/C=C/c1ccc(C(=C2C3CC4CC(C3)CC2C4)c2ccc(O)cc2)cc1 [Compound 25, (E)-3-(4-(((1r,3r,5R,7S)-Adamantan-2-ylidene)(4-hydroxyphenyl)methyl)phenyl)-N-(3-aminopropyl)acrylamide]
ERα level, percent of vehicle control (ERα downregulating efficacy) [2]: good

Structure (SMILES): NC(=O)/C=C/c1ccc(C(=C2C3CC4CC(C3)CC2C4)c2ccc(O)cc2)cc1 [Compound 16, (E)-3-(4-(((1r,3r,5R,7S)-Adamantan-2-ylidene)(4-hydroxyphenyl)methyl)phenyl)acrylamide]
Cell proliferation (CP), percent of vehicle control (antiproliferative efficacy) [1]: Least good
ERα level, percent of vehicle control (ERα downregulating efficacy) [2]: Least good

IC50 [1]: 31 nM
Structure (SMILES): O=C(O)/C=C/c1ccc(C(=C2C3CC4CC(C3)CC2C4)c2ccc(O)cc2)cc1 [Compound 5, (E)-3-(4-(((1r,3r,5R,7S)-Adamantan-2-ylidene)(4-hydroxyphenyl)methyl)phenyl)acrylic acid]

Structure (SMILES): N#C/C=C/c1ccc(C(=C2C3CC4CC(C3)CC2C4)c2ccc(O)cc2)cc1 [Compound 14, (E)-3-(4-(((1r,3r,5R,7S)-Adamantan-2-ylidene)(4-hydroxyphenyl)methyl)phenyl) acrylonitrile]
Cell proliferation (CP), percent of vehicle control (antiproliferative efficacy) [1]: matching that of vehicle control; also recorded: no anti-proliferative activity
ERα level, percent of vehicle control (ERα downregulating efficacy) [2]: very effective

Structure (SMILES): O=C(/C=C/c1ccc(C(=C2C3CC4CC(C3)CC2C4)c2ccc(O)cc2)cc1)NCC(F)(F)F [Compound 28, (E)-3-(4-(((1r,3r,5R,7S)-Adamantan-2-ylidene)(4-hydroxyphenyl)methyl)phenyl)-N-(2,2,2-trifluoroethyl)acrylamide]
Cell proliferation (CP), percent of vehicle control (antiproliferative efficacy) [1]: Least good
ERα level, percent of vehicle control (ERα downregulating efficacy) [2]: Least good

Structure (SMILES): CCCCCC(=O)/C=C/c1ccc(C(=C2C3CC4CC(C3)CC2C4)c2ccc(O)cc2)cc1 [Compound 6, (E)-1-(4-(((1r,3r,5R,7S)-Adamantan-2-ylidene)(4-hydroxyphenyl)methyl)phenyl)oct-1-en-3-one]
Cell proliferation (CP), percent of vehicle control (antiproliferative efficacy) [1]: some efficacy
ERα level, percent of vehicle control (ERα downregulating efficacy) [2]: some efficacy

Structure (SMILES): CCCCNC(=O)/C=C/c1ccc(C(=C2C3CC4CC(C3)CC2C4)c2ccc(O)cc2)cc1 [Compound 18, (E)-3-(4-(((1r,3r,5R,7S)-Adamantan-2-ylidene)(4-hydroxyphenyl)methyl)phenyl)-N-butylacrylamide]
Cell proliferation (CP), percent of vehicle control (antiproliferative efficacy) [1]: good efficacies
ERα level, percent of vehicle control (ERα downregulating efficacy) [2]: good efficacies

Structure (SMILES): CCCCOC(=O)/C=C/c1ccc(C(=C2C3CC4CC(C3)CC2C4)c2ccc(O)cc2)cc1 [Compound 9, Butyl (E)-3-(4-(((1r,3r,5R,7S)-Adamantan-2-ylidene)(4-hydroxyphenyl)methyl)phenyl) acrylate]
ERα level, percent of vehicle control (ERα downregulating efficacy) [2]: good to very good

IC50 [1]: 1.9 nM
Structure (SMILES): O=C(/C=C/c1ccc(C(=C2C3CC4CC(C3)CC2C4)c2ccc(O)cc2)cc1)NCCCO [Compound 21, (E)-3-(4-(((1r,3r,5R,7S)-Adamantan-2-ylidene)(4-hydroxyphenyl)methyl)phenyl)-N-(3-hydroxypropyl)acrylamide]
Cell proliferation (CP), percent of vehicle control (antiproliferative efficacy) [1]: equivalent to that of the parent acid 5; also recorded: comparable to that of fulvestrant
ERα level, percent of vehicle control (ERα downregulating efficacy) [2]: good and similar to that of the parent 5; also recorded: comparable to that of fulvestrant

Structure (SMILES): CCCNS(=O)(=O)/C=C/c1ccc(C(=C2C3CC4CC(C3)CC2C4)c2ccc(O)cc2)cc1 [Compound 15, (E)-2-(4-(((1r,3r,5R,7S)-Adamantan-2-ylidene)(4-hydroxyphenyl)methyl)phenyl)-N-propylethene-1-sulfonamide]
Cell proliferation (CP), percent of vehicle control (antiproliferative efficacy) [1]: only modest
ERα level, percent of vehicle control (ERα downregulating efficacy) [2]: only modest

Structure (SMILES): Oc1ccc(C(=C2C3CC4CC(C3)CC2C4)c2ccc(O)cc2)cc1 [parent bisphenolic adamantyl-core]
binding affinity for ERα, fold higher than that of estradiol (E2) [3]: ca. 3 fold
Ki ([3]; read-out: Ki for ERα, corresponds to the affinity relative to E2): 0.07 nM

Structure (SMILES): C[C@]12CC[C@@H]3c4ccc(O)cc4C[C@@H](CCCCCCCCC[S+]([O-])CCCC(F)(F)C(F)(F)F)[C@H]3[C@@H]1CC[C@@H]2O (some centres unmarked) [Fulvestrant, fulvestrant, reference compound]
ERα level, percent of vehicle control (ERα downregulating efficacy) [2]: 20%
